Measurements reported in PMC8378419 (ACS chemical neuroscience, 2019).

Experiments:
[1] = biological target: T1, α1a-AR (Homo sapiens, UniProt P35348); assay: radioligand competition, [3H]prazosin; type: binding; settings: Cheng-Prusoff
T1 sequence (P35348 1-466): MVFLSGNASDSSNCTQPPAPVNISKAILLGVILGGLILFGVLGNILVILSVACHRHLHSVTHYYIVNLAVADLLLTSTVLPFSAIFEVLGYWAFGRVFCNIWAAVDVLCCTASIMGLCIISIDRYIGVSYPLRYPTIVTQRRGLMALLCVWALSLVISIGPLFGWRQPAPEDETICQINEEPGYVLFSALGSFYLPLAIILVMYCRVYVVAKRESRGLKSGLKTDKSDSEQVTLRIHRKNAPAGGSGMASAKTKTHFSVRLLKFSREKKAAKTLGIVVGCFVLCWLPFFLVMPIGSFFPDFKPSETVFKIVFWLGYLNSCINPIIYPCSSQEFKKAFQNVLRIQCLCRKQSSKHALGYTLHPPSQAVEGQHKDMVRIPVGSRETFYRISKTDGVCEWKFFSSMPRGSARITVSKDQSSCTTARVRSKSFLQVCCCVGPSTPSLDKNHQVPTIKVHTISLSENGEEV
Method in brief: (§1)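 Binding was measured with [3H]prazosin on cloned human α1-adrenoceptor subtypes expressed in CHO cells. Each experiment was run in triplicate.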

[2] = biological target: T2, 5-HT1A (Homo sapiens, UniProt P08908); assay: radioligand competition, [3H]8-OH-DPAT; type: binding; settings: Cheng-Prusoff
T2 sequence (P08908 1-422): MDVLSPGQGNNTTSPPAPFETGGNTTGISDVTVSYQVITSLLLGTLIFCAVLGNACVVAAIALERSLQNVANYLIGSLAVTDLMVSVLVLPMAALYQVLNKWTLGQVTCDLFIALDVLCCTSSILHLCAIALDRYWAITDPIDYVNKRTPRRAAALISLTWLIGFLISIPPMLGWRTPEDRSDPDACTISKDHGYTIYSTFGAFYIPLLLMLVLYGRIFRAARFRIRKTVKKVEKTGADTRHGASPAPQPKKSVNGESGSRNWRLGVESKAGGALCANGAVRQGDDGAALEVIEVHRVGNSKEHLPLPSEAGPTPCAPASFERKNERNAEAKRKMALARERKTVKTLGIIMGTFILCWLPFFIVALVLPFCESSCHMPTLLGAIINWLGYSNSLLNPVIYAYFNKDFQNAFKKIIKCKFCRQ
Method in brief: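 Human cloned 5-HT1A receptors expressed in HeLa cells were labelled with [3H]8-OH-DPAT and displaced by the test compound. Each experiment was run in triplicate.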

[3] = biological target: T3, hD4 (Homo sapiens, UniProt P21917); assay: radioligand competition, [3H]N-methylspiperone; type: binding; settings: Cheng-Prusoff
T3 sequence (P21917 1-419): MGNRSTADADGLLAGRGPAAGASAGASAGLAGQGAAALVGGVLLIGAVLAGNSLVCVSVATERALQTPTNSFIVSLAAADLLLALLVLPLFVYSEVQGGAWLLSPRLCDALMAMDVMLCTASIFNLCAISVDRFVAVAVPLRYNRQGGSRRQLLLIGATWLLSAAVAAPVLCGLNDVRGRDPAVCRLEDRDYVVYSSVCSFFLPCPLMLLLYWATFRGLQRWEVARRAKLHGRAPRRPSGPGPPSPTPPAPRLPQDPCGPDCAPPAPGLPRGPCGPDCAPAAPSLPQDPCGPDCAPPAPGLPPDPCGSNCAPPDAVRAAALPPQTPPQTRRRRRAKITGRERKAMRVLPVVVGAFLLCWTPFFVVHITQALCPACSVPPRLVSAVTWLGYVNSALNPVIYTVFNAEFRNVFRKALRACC
Method in brief: (§2)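 Radioligand displacement used [3H]N-methylspiperone at human D3 or D4 receptors stably expressed in HEK293 cells. Samples were run in triplicate. IC50 values were converted to Ki with the Cheng–Prusoff equation and given as pKi (−logKi).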

[4] = biological target: T4, α1d-AR (Homo sapiens, UniProt P25100); assay: radioligand competition, [3H]prazosin; type: binding; settings: Cheng-Prusoff
T4 sequence (P25100 1-572): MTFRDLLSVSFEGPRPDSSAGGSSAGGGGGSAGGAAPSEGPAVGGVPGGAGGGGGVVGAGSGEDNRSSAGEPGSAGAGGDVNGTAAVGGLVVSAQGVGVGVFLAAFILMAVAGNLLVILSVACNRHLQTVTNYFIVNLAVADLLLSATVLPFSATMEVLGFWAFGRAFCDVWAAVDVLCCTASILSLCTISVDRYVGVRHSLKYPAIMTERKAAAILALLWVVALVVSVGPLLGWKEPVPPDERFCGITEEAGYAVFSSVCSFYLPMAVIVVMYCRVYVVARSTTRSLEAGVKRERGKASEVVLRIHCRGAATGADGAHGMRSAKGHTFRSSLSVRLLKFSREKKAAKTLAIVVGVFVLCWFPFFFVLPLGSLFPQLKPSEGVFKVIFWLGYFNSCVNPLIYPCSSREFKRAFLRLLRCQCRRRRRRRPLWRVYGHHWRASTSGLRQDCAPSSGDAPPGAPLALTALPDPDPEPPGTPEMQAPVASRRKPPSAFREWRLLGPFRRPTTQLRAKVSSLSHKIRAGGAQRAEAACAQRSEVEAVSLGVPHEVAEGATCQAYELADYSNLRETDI
Method in brief: as §1

[5] = biological target: T5, α1b-AR (Homo sapiens, UniProt P35368); assay: radioligand competition, [3H]prazosin; type: binding; settings: Cheng-Prusoff
T5 sequence (P35368 1-520): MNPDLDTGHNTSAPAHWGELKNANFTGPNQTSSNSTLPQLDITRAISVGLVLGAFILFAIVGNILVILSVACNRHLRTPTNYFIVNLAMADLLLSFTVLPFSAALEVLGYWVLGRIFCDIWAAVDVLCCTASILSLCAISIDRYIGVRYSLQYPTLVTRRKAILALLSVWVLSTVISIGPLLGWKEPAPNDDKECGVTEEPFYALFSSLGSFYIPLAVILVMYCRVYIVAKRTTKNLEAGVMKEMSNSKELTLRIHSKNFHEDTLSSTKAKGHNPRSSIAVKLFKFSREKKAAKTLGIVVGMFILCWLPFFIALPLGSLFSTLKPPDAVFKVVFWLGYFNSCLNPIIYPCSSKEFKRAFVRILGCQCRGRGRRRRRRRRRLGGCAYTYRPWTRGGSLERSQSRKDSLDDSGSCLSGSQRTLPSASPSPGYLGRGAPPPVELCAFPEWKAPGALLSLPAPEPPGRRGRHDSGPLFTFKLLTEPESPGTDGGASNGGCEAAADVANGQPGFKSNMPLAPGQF
Method in brief: as §1

[6] = biological target: T6, hD3 (Homo sapiens, UniProt P35462); assay: radioligand competition, [3H]N-methylspiperone; type: binding; settings: Cheng-Prusoff
T6 sequence (P35462 whole entry): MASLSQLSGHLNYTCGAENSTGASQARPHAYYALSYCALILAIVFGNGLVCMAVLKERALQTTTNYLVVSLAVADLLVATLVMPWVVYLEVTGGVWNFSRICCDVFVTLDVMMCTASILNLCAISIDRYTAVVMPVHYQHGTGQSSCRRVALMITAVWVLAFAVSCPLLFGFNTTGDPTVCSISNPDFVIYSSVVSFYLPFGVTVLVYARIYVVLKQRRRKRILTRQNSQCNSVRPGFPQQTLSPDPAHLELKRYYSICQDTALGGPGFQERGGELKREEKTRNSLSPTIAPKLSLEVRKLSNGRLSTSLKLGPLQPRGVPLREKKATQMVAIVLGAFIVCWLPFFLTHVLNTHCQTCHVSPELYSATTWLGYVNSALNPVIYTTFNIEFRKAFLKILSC
Method in brief: as §2

[7] = biological target: D1 (Homo sapiens, UniProt P21728); assay: cAMP assay; type: cell-based; settings: antagonist
Sequence of D1 (P21728 whole entry): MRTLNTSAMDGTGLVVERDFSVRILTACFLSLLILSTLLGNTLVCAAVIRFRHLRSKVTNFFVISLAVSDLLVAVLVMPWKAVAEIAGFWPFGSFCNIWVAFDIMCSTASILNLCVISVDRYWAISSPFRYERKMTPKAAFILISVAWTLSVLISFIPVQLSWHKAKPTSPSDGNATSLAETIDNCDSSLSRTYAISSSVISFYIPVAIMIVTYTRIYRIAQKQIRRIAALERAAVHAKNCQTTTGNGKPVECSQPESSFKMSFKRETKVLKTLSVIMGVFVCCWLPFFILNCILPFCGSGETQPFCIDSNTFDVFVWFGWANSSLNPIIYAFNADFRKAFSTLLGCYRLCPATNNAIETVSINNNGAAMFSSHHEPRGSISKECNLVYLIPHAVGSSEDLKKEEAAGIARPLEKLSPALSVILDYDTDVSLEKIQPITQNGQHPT

[8] = biological target: T2, 5-HT1A; assay: […]GTPγS binding; type: biochemical; settings: agonist
[9] = biological target: T6, hD3; assay: mitogenesis assay; type: cell-based; settings: full agonist

Row | Structure (SMILES) | pKi, human cloned receptor / α1 ^a [1] | pKi, human cloned receptor / 5-HT1A [2] | pKi, human cloned receptor / D4 [3] | pKi, human cloned receptor / α1 ^d [4] | pKi, human cloned receptor / D2 [5] | pKi, human cloned receptor / D3 [6] | pKi, human cloned receptor / D3 [1] | pKi, human cloned receptor / D3 [4] | pKi, human cloned receptor / D3 [5] | Functional profile of 8 / pEC50 (pIC50) [7] | Functional profile of 8 / pEC50 (pIC50) [8] | Functional profile of 8 / pEC50 (pIC50) [9] | pKi, human cloned receptor / α1 ^a [5]
1 | COc1cccc(OCCNCC2COCC(c3ccccc3)(c3ccccc3)O2)c1 (centres unmarked) [compound 7, N-((6,6-Diphenyl-1,4-dioxan-2-yl)methyl)-2-(3-methoxyphenoxy)ethanamine] | 6.41 | 8.91 | 6.45 | 6.98 | < 6 | 7.37 | – | – | – | – | – | – | –
2 | COc1cccc(OC)c1OCCNCC1COCC(c2ccccc2)(c2ccccc2)O1 (centres unmarked) [compound 2, 2] | – | – | 5.77 | – | – | 6.34 | – | – | – | – | – | – | –
3 | c1ccc(OCCNCC2COCC(c3ccccc3)(c3ccccc3)O2)cc1 (centres unmarked) [compound 4, N-((6,6-diphenyl-1,4-dioxan-2-yl)methyl)-2-phenoxyethan-1-amine] | – | – | – | – | – | 7.92 | – | – | – | – | – | – | –
4 | COc1ccc(OCCNCC2COCC(c3ccccc3)(c3ccccc3)O2)cc1OC (centres unmarked) [compound 12, 2-(3,4-Dimethoxyphenoxy)-N-((6,6-diphenyl-1,4-dioxan-2-yl)methyl)ethanamine] | – | 7.71 | 5.84 | – | – | 6.10 | < 6 | < 6 | < 6 | – | – | – | –
5 | COc1cccc(OCCNCC2COCC(c3ccccc3)(c3ccccc3)O2)c1OC (centres unmarked) [compound 11, 2-(2,3-Dimethoxyphenoxy)-N-((6,6-diphenyl-1,4-dioxan-2-yl)methyl)ethanamine] | – | – | 6.87 | – | – | 6.79 | – | – | – | – | – | – | –
6 | Oc1cccc(OCCNCC2COCC(c3ccccc3)(c3ccccc3)O2)c1 (centres unmarked) [compound 8, 3-(2-(((6,6-Diphenyl-1,4-dioxan-2-yl)methyl)amino)ethoxy)phenol] | < 6 | – | – | 6.56 | – | – | – | – | – | 5.49 ± 0.10 | 8.28 ± 0.15 | 8.99 ± 0.09 | < 6
7 | Oc1ccc(OCCNCC2COCC(c3ccccc3)(c3ccccc3)O2)cc1 (centres unmarked) [compound 10, 10] | 6.56 | 7.59 | 6.49 | 7.01 | < 6 | 7.37 | – | – | – | – | – | – | –
8 | COc1ccc(OCCNCC2COCC(c3ccccc3)(c3ccccc3)O2)cc1 (centres unmarked) [compound 9, N-((6,6-Diphenyl-1,4-dioxan-2-yl)methyl)-2-(4-methoxyphenoxy)ethanamine] | – | 7.17 | 6.45 | – | – | 6.41 | < 6 | < 6 | < 6 | – | – | – | –
9 | c1ccc(C2(c3ccccc3)COCC(CNCCOc3ccc4c(c3)OCO4)O2)cc1 (centres unmarked) [compound 13, 2-(Benzo[d][1,3]dioxol-5-yloxy)-N-((6,6-diphenyl-1,4-dioxan-2-yl)methyl)ethanamine] | 6.32 | 8.04 | 6.79 | 6.81 | < 6 | 6.99 | – | – | – | – | – | – | –
